For test [1], the target named is T1, C-X-C chemokine receptor type 4 (Homo sapiens, UniProt P61073). The test can be described thus: (§1) Inhibitory activity based on the inhibition of [Ca2+] mobilization induced by human SDF-1alpha stimulation through C-X-C chemokine receptor type 4. The method, boiled down:
(§2)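 CHO cells transfected with CXCR4 were loaded with Fura-2-AM for 1–2 h and then pretreated with analogue. Recombinant human SDF-1α was added 3 min later. [Ca2+]i rise was measured spectrofluorometrically by a modified Fura-2 method, and IC50 was derived from inhibition of mobilization. Values are the mean of two experiments.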

The target of test [2] is T1, C-X-C chemokine receptor type 4. Described as §1. The method, boiled down:
as §2
This is another data set of the same source.

The target is the same in test [3]. The test can be described thus: (§3) Inhibitory activity based on the inhibition of [Ca2+] mobilization induced by human SDF-1alpha stimulation through CXCR4. The method, boiled down:
as §2

Test [4] has the same target. Described as §3. The method, boiled down:
as §2
The source holds these as a separate data set.

Test [5] relates to MT4. Briefly: Anti-HIV activity based on the protection against HIV-induced cytopathogenicity in MT-4 cells using MTT method. It is filed as functional, cell-based, Homo sapiens. Particulars: mt4. An outline of the steps: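 MT-4 cells challenged with the X4 strain HIV-1 IIIB. Protection from virus-induced cytopathogenicity was read by the MTT method, and EC50 was derived. Values are the mean of at least three experiments.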
(In general: Damage to the host cells serves as the signal in cytopathic effect assays.)

SMILES strings stand for the structures. Several values for one entry are separate records, joined by “and”; a condition that tells them apart may be missing. Equal entries are not always repeated.

T1 sequence (P61073 whole entry): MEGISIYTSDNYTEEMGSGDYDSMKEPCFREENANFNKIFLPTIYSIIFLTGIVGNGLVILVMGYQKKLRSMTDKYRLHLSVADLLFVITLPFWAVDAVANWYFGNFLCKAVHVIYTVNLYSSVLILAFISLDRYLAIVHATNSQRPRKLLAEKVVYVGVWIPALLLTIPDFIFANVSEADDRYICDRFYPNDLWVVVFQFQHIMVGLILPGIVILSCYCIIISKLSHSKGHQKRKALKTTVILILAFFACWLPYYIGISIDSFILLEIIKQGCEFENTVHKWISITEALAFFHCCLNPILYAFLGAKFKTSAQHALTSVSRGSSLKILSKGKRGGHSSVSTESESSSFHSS

For the molecule `C[C@H]1/C=C\[C@@H](CCCCN)NC(=O)[C@H](CCCCN)NC(=O)[C@H](CCCNC(=N)N)NC(=O)[C@H](Cc2ccc(O)cc2)NC(=O)[C@@H](NC(=O)[C@H](Cc2c[nH]c3ccccc23)NC(=O)[C@H](CCCNC(=N)N)NC(=O)[C@@H](N)CCCN=C(N)N)CSSC[C@@H](C(=O)N[C@@H](CCCNC(=N)N)C(=O)O)NC(=O)[C@H](CCCNC(N)=O)NC(=O)[C@H](CCCNC(=N)N)NC(=O)[C@H](Cc2ccc(O)cc2)NC1=O`, the IC50 – broadly, the concentration that gives 50% inhibition – stood at 27 nM in test [1] and 30 nM in test [2].
As to `C[C@H]1/C=C\[C@@H](CCCCN)NC(=O)[C@H](CCCCN)NC(=O)[C@H](CCCN=C(N)N)NC(=O)[C@H](Cc2ccc(O)cc2)NC(=O)[C@@H](NC(=O)[C@H](Cc2ccc3ccccc3c2)NC(=O)[C@H](CCCN=C(N)N)NC(=O)[C@@H](N)CCCN=C(N)N)CSSC[C@@H](C(=O)N[C@@H](CCCN=C(N)N)C(N)=O)NC(=O)[C@H](CCCNC(N)=O)NC(=O)[C@H](CCCN=C(N)N)NC(=O)[C@H](Cc2ccc(O)cc2)NC1=O`, the values for the IC50 in test [3] and in test [4] were 10 nM and 5 nM, respectively. The EC50 (usually the concentration giving half of the maximal effect) in test [5] was 4.7 nM and 1.9 nM.

For the origin of these results see ChEMBL document CHEMBL1135248, “Synthesis and evaluation of pseudopeptide analogues of a specific CXCR4 inhibitor, T140: the insertion of an (E)-alkene dipeptide isostere into the betaII'-turn moiety” (Bioorg Med Chem Lett, 2002).
